Data from paper PMC7591420 (Targeted Oncology, 2020).
Where two headings read alike, the source gives them in different places.

Tests used:
[1] = tested on: patients; conditions: cited from earlier work
[2] = tested on: patients with advanced solid tumors; type: in vivo, human; conditions: all cohorts
Outline: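 Open-label, non-randomized multicenter escalation plus expansion, 28-day cycles. PI3K inhibitor 0.2–0.8 mg/kg IV over 1 h on days 1, 8, 15 or 1, 8, 15, 22 (max 65 mg); MEK inhibitor 30–50 mg BID orally, continuous from day 4 or 4 days on/3 off from day 6. DLTs assessed in cycle 1; adverse events graded by NCI CTCAE v4.0.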

[3] = Plasma pharmacokinetics of refametinib; type: in vivo, human; conditions: for AUC(0-t) / Cmax: human, plasma, oral, cycle 1 day 14, refametinib alone, geometric mean (% CV); for AUC(0-t): AUC(0–8)
[4] = tested on: patients with advanced cancer; conditions: cited from earlier work
[5] = Plasma pharmacokinetics of copanlisib; type: in vivo, human; conditions: for Cmax / AUC(0-t): human, plasma, intravenous, cycle 1 day 1, copanlisib alone, geometric mean (% CV); for AUC(0-t): AUC(0–25)
[6] = tested on: patients with solid tumors; conditions: intravenous monotherapy; cited from earlier work
[7] = copanlisib 0.4 mg/kg as monotherapy; cited from earlier work
[8] = 30 mg, cohort 2C: copanlisib 0.4 mg/kg weekly, refametinib 30 mg BID
[9] = 30 mg, expansion cohort: copanlisib 0.4 mg/kg weekly, refametinib 30 mg BID
[10] = 0.4 mg/kg, cohort 2C: copanlisib 0.4 mg/kg weekly, refametinib 30 mg BID
[11] = 0.4 mg/kg, expansion cohort: copanlisib 0.4 mg/kg weekly, refametinib 30 mg BID

CC(=O)Nc1cccc(-n2c(=O)n(C3CC3)c(=O)c3c(Nc4ccc(I)cc4F)n(C)c(=O)c(C)c32)c1 [trametinib]
incidence of ophthalmologic toxicities ([1]; all-cause): 19%

COc1cc(F)c(F)c(Nc2ccc(I)cc2F)c1NS(=O)(=O)C1(C[C@H](O)CO)CC1 [refametinib]
Patients with dose modifications attributed to refametinib-related TEAEs ([2]; N = 64): 53.1%
Patients with TEAEs considered related to refametinib ([2]; N = 64, given with copanlisib): 95.3%
AUC(0-t) ([3]; 30 mg, cohort 1: copanlisib 0.2 mg/kg 3 weeks on/1 week off, refametinib 30 mg BID): 2.51 µg·h/mL
AUC(0-t) ([3]; 30 mg, cohort 2B: copanlisib 0.6 mg/kg 3 weeks on/1 week off, refametinib 30 mg BID): 3.75 µg·h/mL
AUC(0-t) [3, 8]: 4.77 µg·h/mL
AUC(0-t) ([3]; 30 mg, cohort 3A: copanlisib 0.8 mg/kg 3 weeks on/1 week off, refametinib 30 mg BID): 4.53 µg·h/mL
AUC(0-t) [3, 9]: 5.31 µg·h/mL
Cmax [3, 8]: 0.873 µg/mL
Cmax [3, 9]: 0.845 µg/mL
AUC(0-t) ([3]; cohort 2): 5.11 µg·h/mL
Cmax ([3]; cohort 2): 0.943 µg/mL
median time of Cmax, range over cohorts ([3]; multiple doses of refametinib 30 mg or 50 mg BID): 1.50 to 4.00 h
MTD, single agent ([4]; oral, twice daily (BID), monotherapy): 50 mg
partial response rate ([4]; refametinib monotherapy): 2%
stable disease ([4]; refametinib monotherapy): 16%

COc1c(OCCCN2CCOCC2)ccc2c1N=C(NC(=O)c1cnc(N)nc1)N1CCN=C21 [copanlisib]
Patients with dose modifications attributed to copanlisib-related TEAEs ([2]; N = 64): 39.1%
Patients with TEAEs considered related to copanlisib ([2]; N = 64, given with refametinib): 93.8%
Cmax ([5]; 0.2 mg/kg, cohort 1: copanlisib 0.2 mg/kg 3 weeks on/1 week off, refametinib 30 mg BID): 0.126 µg/mL
AUC(0-t) [5, 10]: 0.725 µg·h/mL
AUC(0-t) [5, 11]: 0.89 µg·h/mL
Cmax [5, 10]: 0.241 µg/mL
Cmax [5, 11]: 0.312 µg/mL
Cmax ([5]; cohort 2): 0.189 µg/mL
median time of Cmax, range over cohorts ([5]; single infusion 0.2–0.8 mg/kg, cycle 1, day 1): 0.50 to 1.03 h
copanlisib Cmax and AUC(0–25), day 1 (alone) versus day 15 (with refametinib) ([5]; within each cohort): comparable between day 1 and day 15
maximum tolerated dose (MTD), single agent [6]: 0.8 mg/kg
activity of 0.4 mg/kg versus 0.8 mg/kg [7]: less active than 0.8 mg/kg

O=C(NOCCO)c1cc(CN2OCCCC2=O)c(F)c(F)c1Nc1ccc(I)cc1F [RO4987655]
incidence of ophthalmologic toxicities [1]: 27%
